Laboratory results reported in ChEMBL document CHEMBL1141405, “Design and synthesis of novel sulfonamide-containing bradykinin hB2 receptor antagonists. 2. Synthesis and structure-activity relationships of alpha,alpha-cycloalkylglycine sulfonamides” (J Med Chem, 2007).
Calls of active or inactive are those of the source. No cut-off for these calls is given here.

Tests used:
B2 bradykinin receptor [1] = biological target: T1, B2 bradykinin receptor (Homo sapiens, UniProt P30411); test: Displacement of [3H]BK from human bradykinin B2 receptor transfected in CHO cells; format: cell-based
T1 sequence (P30411 whole entry): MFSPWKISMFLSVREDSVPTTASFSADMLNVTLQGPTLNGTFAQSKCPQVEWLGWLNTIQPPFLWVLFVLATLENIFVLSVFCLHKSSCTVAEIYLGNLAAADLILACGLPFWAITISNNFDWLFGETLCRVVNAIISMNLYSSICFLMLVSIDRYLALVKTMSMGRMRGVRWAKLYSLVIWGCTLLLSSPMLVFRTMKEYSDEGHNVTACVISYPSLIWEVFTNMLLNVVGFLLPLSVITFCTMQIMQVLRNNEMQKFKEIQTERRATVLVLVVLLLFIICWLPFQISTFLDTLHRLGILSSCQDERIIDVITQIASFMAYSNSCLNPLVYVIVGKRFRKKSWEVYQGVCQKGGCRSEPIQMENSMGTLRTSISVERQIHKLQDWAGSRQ
Summary of the method: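 pKi from inhibition of specific [3H]-BK binding to membrane preparations of CHO cells stably transfected with the human B2 receptor.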

B2 bradykinin receptor [2] = biological target: T1, B2 bradykinin receptor; test: Antagonist potency at human bradykinin B2 receptor assessed as effect on inositol monophosphate accumulation in CHOdhfr- cells; format: functional, cell-based; conditions: read-out: pA2 (converted)
Summary of the method: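 pA2 derived from antagonism of bradykinin-stimulated inositol monophosphate accumulation in CHOdhfr- cells stably transfected with the human B2 receptor.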

B2 bradykinin receptor [3] = biological target: T2, B2 bradykinin receptor (Cavia porcellus, UniProt O70526); test: Antagonist potency on BK-induced contraction of guinea pig ileum longitudinal smooth muscle; format: functional, tissue-based; conditions: read-out: pA2 (converted)
T2 sequence (O70526 whole entry): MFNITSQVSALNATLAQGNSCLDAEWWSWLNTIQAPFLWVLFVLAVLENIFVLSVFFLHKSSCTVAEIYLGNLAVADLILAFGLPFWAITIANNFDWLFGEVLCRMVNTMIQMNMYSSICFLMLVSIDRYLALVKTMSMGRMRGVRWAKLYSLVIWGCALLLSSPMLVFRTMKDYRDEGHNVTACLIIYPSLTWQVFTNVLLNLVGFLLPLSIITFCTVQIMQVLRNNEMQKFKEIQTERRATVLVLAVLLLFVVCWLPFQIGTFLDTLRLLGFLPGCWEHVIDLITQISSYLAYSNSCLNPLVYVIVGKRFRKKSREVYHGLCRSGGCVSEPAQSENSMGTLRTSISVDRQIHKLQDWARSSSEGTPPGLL

[4] = biological target: T3, B2 bradykinin receptor (Cavia porcellus) (UniProt O70526); test: Inhibition of BK-induced bronchoconstriction in Dunkin Hartley guinea pig at 300 nmol/kg, it; format: functional; set-up: scale not given: the % may be the effect or the level left
T3 sequence (whole entry): T2 sequence (O70526 whole entry)
Summary of the method: (§1)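 Compound was given intratracheally to anaesthetized guinea pigs. Five min later, BK (10 nmol/kg iv) challenge was given and repeated every 30 min for 210 min. Pulmonary insufflation pressure was monitored. Result is Σ%: residual BK response as % of basal, normalized to control at 5–210 min time points, expressed as % of theoretical maximum.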

[5] = biological target: T3, B2 bradykinin receptor (Cavia porcellus); test: Inhibition of BK-induced bronchoconstriction in Dunkin Hartley guinea pig at 10 nmol/kg, it; format: functional; set-up: scale not given: the % may be the effect or the level left; summary of the method: as §1
B1 bradykinin receptor = biological target: T4, B1 bradykinin receptor (Homo sapiens, UniProt P46663); test: Binding affinity to human bradykinin B1 receptor
T4 sequence (P46663 whole entry): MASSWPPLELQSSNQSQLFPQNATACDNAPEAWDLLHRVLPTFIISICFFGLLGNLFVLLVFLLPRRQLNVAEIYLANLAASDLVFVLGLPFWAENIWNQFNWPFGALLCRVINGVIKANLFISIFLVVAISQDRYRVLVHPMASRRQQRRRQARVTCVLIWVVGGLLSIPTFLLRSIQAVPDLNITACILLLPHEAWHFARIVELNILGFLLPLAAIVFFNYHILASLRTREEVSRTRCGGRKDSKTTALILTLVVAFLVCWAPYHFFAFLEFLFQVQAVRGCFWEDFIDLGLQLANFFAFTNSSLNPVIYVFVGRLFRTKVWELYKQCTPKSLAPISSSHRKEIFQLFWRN

[6] = biological target: T3, B2 bradykinin receptor (Cavia porcellus); test: Effect on BK-induced hypotension in Dunkin Hartley guinea pig at 300 nmol/kg, it; format: functional
Summary of the method: as §1, with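 “Blood” for “Pulmonary insufflation”, “each observation” for “5–210 min”, “(5–210 min),” for “points,”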

[7] = biological target: T3, B2 bradykinin receptor (Cavia porcellus); test: Inhibition of BK-induced bronchoconstriction in Dunkin Hartley guinea pig at 100 nmol/kg, it; format: functional; set-up: scale not given: the % may be the effect or the level left; summary of the method: as §1
[8] = biological target: T3, B2 bradykinin receptor (Cavia porcellus); test: Effect on BK-induced hypotension in Dunkin Hartley guinea pig at 100 nmol/kg, it; format: functional
Summary of the method: as §1, with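 “Blood” for “Pulmonary insufflation”, “each observation” for “5–210 min”, “(5–210 min),” for “points,”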

[9] = biological target: T3, B2 bradykinin receptor (Cavia porcellus); test: Inhibition of BK-induced bronchoconstriction in Dunkin Hartley guinea pig at 30 nmol/kg, it; format: functional; set-up: scale not given: the % may be the effect or the level left; summary of the method: as §1
[10] = biological target: Muscarinic acetylcholine receptor (Homo sapiens) (UniProt P20309+P08173+P11229+P08172+P08912); test: Activity at muscarinic receptor at 1 uM; format: protein assay
Homo sapiens = species: Homo sapiens; test: Activity at nicotinic receptor at 1 uM

A Ki (B2 bradykinin receptor [1]) of 0.398 nM, a Kb (B2 bradykinin receptor [2]) of 0.398 nM and a Kb (B2 bradykinin receptor [3]) of 0.316 nM were found for `Cc1cc(C)c2cccc(OCc3c(Cl)ccc(S(=O)(=O)N4CCC[C@@H]4C(=O)NCCCNC(=O)c4ccc(C(=N)N)cc4)c3Cl)c2n1` in this work. For the same compound, the Activity [4] was 96%, the Activity [5] was 73% and the Ki (B1 bradykinin receptor) was > 10000 nM. The Activity [6] was 100%.
An Activity [7] of 13%, an Activity [8] of 60% and an Activity [9] of 39% were found for `Cc1cc(C)c2cccc(OCc3c(Cl)ccc(S(=O)(=O)NC4(C(=O)N5CCN(C(=O)[C@@H](N)CCC[N+](C)(C)C)CC5)CCOCC4)c3Cl)c2n1` [FASITIBANT] in this work. For the same compound, the Activity [5] was 63%, the Ki (B1 bradykinin receptor) was > 10000 nM and the Activity [10] was “inactive”. The Activity (Homo sapiens) was “inactive”.
A Ki (B2 bradykinin receptor [1]) of 1.58 nM, a Kb (B2 bradykinin receptor [2]) of 0.794 nM and a Kb (B2 bradykinin receptor [3]) of 0.158 nM were found for `Cc1cc(C)c2cccc(OCc3c(Cl)ccc(S(=O)(=O)NC4(C(=O)N5CCN(C(=O)[C@@H](N)CCCCN(C)C)CC5)CCCC4)c3Cl)c2n1` in this work. For the same compound, the Activity [4] was 29%, the Ki (B1 bradykinin receptor) was > 10000 nM and the Activity [6] was 67%.
A Ki (B2 bradykinin receptor [1]) of 0.631 nM, a Kb (B2 bradykinin receptor [2]) of 1.58 nM and a Kb (B2 bradykinin receptor [3]) of 0.0398 nM were found for `Cc1cc(C)c2cccc(OCc3c(Cl)ccc(S(=O)(=O)NC4(C(=O)N5CCN(C(=O)C[C@@H](N)CCCN(C)C)CC5)CCCC4)c3Cl)c2n1` in this work. The Activity [4] was 21%, the Ki (B1 bradykinin receptor) was > 10000 nM and the Activity [6] was 51%.
